Data: the M2OR odorant receptor database

Experiments:
Conditions in all cases: stereoisomer not certain
OR13C2 (Homo sapiens) = target: T1, OR13C2 (Homo sapiens) (UniProt Q8NGS9)
T1 sequence (whole entry): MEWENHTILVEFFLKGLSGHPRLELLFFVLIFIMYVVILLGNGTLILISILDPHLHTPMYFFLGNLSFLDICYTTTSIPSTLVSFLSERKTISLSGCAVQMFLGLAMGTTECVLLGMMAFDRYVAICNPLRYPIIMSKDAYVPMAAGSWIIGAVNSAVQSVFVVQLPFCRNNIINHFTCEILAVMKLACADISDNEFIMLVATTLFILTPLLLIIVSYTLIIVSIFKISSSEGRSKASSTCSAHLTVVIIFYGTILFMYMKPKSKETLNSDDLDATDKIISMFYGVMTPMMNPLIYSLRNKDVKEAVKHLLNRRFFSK
Outline: (§1)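 Transient luciferase assays in mammalian cell lines were common, though methods varied by source. The values come from published papers and their supplementary material, with extra details from the original authors when needed. Responsive refers to a measured signal the original authors judged statistically different from baseline, and non-responsive (inactive) to the remainder.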

OR13C3 (Homo sapiens) = target: T2, OR13C3 (Homo sapiens) (UniProt Q8NGS6)
T2 sequence (whole entry): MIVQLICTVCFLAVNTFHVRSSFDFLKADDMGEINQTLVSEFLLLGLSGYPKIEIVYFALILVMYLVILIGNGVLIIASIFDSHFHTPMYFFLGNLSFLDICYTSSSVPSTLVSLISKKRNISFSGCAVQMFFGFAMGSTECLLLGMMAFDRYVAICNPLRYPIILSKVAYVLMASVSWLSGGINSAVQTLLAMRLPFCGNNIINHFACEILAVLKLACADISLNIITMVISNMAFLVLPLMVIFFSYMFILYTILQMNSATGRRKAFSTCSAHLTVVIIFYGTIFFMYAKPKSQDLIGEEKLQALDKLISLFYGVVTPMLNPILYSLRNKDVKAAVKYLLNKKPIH
Outline: as §1

OR13C4 (Homo sapiens) = target: T3, OR13C4 (Homo sapiens) (UniProt Q8NGS5)
T3 sequence (whole entry): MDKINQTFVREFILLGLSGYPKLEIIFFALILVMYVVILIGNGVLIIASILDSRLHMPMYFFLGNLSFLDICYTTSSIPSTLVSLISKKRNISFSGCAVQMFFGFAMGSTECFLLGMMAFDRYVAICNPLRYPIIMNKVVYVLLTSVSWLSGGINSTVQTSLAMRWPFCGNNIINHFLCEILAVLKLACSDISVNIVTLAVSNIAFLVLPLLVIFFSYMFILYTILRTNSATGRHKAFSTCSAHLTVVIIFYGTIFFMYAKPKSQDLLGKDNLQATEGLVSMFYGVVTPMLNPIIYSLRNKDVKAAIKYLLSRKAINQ
Outline: as §1

OR13C5 (Homo sapiens) = target: T4, OR13C5 (Homo sapiens) (UniProt Q8NGS8)
T4 sequence (whole entry): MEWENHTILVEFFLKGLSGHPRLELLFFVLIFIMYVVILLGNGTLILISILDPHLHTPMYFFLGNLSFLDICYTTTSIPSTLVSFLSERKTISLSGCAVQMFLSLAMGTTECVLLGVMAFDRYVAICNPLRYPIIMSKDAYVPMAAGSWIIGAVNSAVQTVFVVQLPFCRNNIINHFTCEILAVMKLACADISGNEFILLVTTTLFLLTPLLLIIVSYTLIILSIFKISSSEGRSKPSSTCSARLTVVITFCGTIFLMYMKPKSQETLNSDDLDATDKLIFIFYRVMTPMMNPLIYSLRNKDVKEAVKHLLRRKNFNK
Outline: as §1

OR13C8 (Homo sapiens) = target: T5, OR13C8 (Homo sapiens) (UniProt Q8NGS7)
T5 sequence (whole entry): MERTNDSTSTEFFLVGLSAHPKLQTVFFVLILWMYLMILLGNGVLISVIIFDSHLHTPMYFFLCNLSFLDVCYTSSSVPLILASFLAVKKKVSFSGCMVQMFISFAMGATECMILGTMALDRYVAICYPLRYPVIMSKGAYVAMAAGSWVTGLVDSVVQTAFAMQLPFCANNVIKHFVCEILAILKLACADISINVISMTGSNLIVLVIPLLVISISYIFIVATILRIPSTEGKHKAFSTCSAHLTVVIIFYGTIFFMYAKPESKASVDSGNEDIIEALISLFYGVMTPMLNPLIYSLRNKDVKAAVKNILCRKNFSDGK
Outline: as §1

OR13C9 (Homo sapiens) = target: T6, OR13C9 (Homo sapiens) (UniProt Q8NGT0)
T6 sequence (whole entry): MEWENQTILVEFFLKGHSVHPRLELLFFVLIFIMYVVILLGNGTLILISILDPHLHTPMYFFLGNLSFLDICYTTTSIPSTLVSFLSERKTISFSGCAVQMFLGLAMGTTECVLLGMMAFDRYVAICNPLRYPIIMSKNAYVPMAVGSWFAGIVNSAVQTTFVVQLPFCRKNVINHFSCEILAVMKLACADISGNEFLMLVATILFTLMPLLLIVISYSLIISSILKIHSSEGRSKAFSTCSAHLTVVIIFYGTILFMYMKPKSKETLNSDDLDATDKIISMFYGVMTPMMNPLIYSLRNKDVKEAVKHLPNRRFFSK
Outline: as §1

OR13D1 (Homo sapiens) = target: T7, OR13D1 (Homo sapiens) (UniProt Q8NGV5)
T7 sequence (whole entry): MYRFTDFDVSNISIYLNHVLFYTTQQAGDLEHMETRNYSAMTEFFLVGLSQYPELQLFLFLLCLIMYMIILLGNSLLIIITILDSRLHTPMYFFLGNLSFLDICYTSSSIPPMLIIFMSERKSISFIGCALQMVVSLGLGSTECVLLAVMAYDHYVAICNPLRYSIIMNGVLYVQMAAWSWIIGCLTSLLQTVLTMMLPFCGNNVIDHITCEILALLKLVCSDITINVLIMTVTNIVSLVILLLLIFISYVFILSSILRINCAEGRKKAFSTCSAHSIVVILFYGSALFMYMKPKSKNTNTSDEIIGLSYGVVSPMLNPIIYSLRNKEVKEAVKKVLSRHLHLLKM
Outline: as §1

OR13F1 (Homo sapiens) = target: T8, OR13F1 (Homo sapiens) (UniProt Q8NGS4)
T8 sequence (whole entry): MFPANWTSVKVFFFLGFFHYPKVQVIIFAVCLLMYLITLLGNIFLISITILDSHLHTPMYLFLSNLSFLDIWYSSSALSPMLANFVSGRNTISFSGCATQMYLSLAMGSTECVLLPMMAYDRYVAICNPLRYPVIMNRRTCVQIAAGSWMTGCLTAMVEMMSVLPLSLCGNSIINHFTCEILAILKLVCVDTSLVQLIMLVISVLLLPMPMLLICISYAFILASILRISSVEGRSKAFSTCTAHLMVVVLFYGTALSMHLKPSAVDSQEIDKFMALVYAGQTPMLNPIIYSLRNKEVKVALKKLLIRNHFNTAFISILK
Outline: as §1

OR13G1 (Homo sapiens) = target: T9, OR13G1 (Homo sapiens) (UniProt Q8NGZ3)
T9 sequence (whole entry): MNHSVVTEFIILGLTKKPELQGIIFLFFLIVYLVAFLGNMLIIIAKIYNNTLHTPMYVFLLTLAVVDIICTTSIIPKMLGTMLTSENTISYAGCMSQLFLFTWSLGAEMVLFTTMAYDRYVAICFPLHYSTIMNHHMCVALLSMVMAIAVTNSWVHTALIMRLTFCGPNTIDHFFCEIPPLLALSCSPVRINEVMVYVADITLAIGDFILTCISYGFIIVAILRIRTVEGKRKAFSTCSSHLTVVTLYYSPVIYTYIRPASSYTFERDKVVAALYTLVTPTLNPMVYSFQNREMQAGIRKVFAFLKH
Outline: as §1

OR13H1 (Homo sapiens) = target: T10, OR13H1 (Homo sapiens) (UniProt Q8NG92)
T10 sequence (whole entry): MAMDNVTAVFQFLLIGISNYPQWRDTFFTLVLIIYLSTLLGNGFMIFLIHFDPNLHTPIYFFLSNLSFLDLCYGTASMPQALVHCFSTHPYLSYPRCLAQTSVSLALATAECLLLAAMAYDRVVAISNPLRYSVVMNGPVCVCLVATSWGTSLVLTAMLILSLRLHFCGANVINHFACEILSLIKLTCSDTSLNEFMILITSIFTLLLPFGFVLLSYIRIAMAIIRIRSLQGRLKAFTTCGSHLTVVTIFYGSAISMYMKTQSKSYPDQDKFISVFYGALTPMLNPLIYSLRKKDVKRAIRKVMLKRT
Outline: as §1

OR13J1 (Homo sapiens) = target: T11, OR13J1 (Homo sapiens) (UniProt Q8NGT2)
T11 sequence (whole entry): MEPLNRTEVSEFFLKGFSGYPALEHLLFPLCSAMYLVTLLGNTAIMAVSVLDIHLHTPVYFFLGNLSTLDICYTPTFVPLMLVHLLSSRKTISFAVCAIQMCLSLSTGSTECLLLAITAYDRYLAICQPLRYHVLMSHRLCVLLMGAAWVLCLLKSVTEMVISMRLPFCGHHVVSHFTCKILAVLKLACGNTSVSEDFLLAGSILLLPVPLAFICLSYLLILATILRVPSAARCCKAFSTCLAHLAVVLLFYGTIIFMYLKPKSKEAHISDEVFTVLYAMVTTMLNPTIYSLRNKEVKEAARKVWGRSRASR
Outline: as §1

OR14A16 (Homo sapiens) = target: T12, OR14A16 (Homo sapiens) (UniProt Q8NHC5)
T12 sequence (whole entry): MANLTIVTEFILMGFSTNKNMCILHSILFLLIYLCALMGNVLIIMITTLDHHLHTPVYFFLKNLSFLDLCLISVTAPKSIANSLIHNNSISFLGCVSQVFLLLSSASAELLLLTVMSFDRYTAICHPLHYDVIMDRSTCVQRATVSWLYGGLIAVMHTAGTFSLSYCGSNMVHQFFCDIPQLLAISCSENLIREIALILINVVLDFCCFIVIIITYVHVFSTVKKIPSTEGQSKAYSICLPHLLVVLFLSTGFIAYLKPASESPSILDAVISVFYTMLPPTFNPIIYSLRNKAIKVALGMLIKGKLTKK
Outline: as §1

OR14A2 (Homo sapiens) = target: T13, OR14A2 (Homo sapiens) (UniProt Q96R54)
T13 sequence (whole entry): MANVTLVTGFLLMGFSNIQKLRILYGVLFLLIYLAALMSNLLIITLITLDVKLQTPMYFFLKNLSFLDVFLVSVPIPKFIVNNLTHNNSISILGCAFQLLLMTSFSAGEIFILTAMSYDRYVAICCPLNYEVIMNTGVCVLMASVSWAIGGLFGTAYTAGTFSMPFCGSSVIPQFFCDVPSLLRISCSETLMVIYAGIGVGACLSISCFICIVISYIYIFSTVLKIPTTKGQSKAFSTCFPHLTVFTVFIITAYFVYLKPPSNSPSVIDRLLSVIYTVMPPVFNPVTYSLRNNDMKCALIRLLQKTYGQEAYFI
Outline: as §1

OR14C36 (Homo sapiens) = target: T14, OR14C36 (Homo sapiens) (UniProt Q8NHC7)
T14 sequence (whole entry): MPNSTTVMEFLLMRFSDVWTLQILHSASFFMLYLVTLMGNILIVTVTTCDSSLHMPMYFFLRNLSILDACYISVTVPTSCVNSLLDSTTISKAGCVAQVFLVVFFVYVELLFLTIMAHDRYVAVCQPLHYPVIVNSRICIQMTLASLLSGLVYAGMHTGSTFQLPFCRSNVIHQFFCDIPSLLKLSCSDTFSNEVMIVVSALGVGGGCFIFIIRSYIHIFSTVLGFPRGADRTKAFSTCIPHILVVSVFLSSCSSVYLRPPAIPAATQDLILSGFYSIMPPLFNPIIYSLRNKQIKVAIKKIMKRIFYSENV
Outline: as §1

OR14I1 (Homo sapiens) = target: T15, OR14I1 (Homo sapiens) (UniProt A6ND48)
T15 sequence (whole entry): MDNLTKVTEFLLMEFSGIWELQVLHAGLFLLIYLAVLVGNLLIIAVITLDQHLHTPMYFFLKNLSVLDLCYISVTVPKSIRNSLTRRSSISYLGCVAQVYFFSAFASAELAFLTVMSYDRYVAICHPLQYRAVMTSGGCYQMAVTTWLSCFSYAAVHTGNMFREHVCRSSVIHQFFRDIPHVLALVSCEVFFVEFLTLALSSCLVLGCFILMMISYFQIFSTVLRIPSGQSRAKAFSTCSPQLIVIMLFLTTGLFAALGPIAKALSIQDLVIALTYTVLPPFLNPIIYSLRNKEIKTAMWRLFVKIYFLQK
Outline: as §1

OR14J1 (Homo sapiens) = target: T16, OR14J1 (Homo sapiens) (UniProt Q9UGF5)
T16 sequence (whole entry): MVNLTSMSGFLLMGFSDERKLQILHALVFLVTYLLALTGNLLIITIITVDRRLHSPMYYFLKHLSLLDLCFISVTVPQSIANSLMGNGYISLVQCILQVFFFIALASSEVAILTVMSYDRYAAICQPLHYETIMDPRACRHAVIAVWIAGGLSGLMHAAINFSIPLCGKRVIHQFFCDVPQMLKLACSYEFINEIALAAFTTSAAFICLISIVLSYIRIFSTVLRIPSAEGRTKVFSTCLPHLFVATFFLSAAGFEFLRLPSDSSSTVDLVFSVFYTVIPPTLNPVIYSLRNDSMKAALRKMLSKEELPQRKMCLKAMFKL
Outline: as §1

OR14K1 (Homo sapiens) = target: T17, OR14K1 (Homo sapiens) (UniProt Q8NGZ2)
T17 sequence (whole entry): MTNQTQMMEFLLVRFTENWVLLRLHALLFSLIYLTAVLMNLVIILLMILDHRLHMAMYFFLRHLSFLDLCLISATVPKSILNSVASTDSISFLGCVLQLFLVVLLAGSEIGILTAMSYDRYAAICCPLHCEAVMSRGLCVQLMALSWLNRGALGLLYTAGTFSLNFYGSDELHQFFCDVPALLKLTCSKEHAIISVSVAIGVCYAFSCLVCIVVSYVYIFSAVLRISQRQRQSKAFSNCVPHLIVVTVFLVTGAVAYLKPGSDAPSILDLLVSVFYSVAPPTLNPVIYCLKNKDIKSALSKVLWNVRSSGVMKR
Outline: as §1

OR1A1 (Homo sapiens) = target: T18, OR1A1 (Homo sapiens) (UniProt Q9P1Q5)
T18 sequence (whole entry): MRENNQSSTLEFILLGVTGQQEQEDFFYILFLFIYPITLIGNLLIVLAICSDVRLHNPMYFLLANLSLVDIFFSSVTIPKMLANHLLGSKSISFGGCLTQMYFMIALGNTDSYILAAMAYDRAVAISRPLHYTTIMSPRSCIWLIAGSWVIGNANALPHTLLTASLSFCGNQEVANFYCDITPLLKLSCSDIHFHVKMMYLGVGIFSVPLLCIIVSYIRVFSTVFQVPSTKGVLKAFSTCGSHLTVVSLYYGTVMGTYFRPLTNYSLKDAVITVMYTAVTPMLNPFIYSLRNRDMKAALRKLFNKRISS
Outline: as §1

Measured: odorant receptor agonist call;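 also: active if original authors judged signal statistically different from baseline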

CCC(S)C(C)CO (stereo not given)
inactive: all assays above

CCCC(=O)OC
inactive: OR1A1 (Homo sapiens)

CCCCCCC1CCC(=O)O1 (stereo not given)
inactive: OR1A1 (Homo sapiens)
